Where “and” joins values, the source holds several entries; their conditions need not be identical. Identical values can stand only once. Like-named read-outs stand apart in the source and are kept apart here.
Columns and labels:
[1] = tested on: human hepatocellular carcinoma (HepG2) cells; assay: Cytotoxicity, CellTiter 96 cell proliferation assay, HepG2 cells; type: cell-based; details: read-out: Cytotoxicity, CC50 HepG2; HepG2 cells
[2] = tested on: human T lymphoblast (CEM) cells; assay: Cytotoxicity, CellTiter 96 cell proliferation assay, CEM cells; type: cell-based; details: read-out: Cytotoxicity, CC50 CEM; CEM cells
[3] = tested on: African green monkey kidney (Vero) cells; assay: Cytotoxicity, CellTiter 96 cell proliferation assay, Vero cells; type: cell-based; details: read-out: Cytotoxicity, CC50 Vero; Vero cells
[4] = tested on: human peripheral blood mononuclear (PBM) cells; assay: Cytotoxicity, CellTiter 96 cell proliferation assay, PBM cells; type: cell-based; details: read-out: Cytotoxicity, CC50 PBM; PBM cells
[5] = tested on: HBV DNA production in HepAD38 cells; assay: Anti-HBV activity; type: cell-based, Hepatitis B virus (HBV); details: for times less potent than GLP-26: HepAD38 vs GLP-26
[6] = Cytotoxicity, CellTiter 96 cell proliferation assay, HepG2 cells; type: cell-based, human; details: human, HepG2 hepatocellular carcinoma cells
[7] = Cytotoxicity, CellTiter 96 cell proliferation assay, CEM cells; type: cell-based, human; details: human, CEM T lymphoblast cells
[8] = Cytotoxicity, CellTiter 96 cell proliferation assay, Vero cells; type: cell-based, African green monkey; details: African green monkey, Vero kidney cells
[9] = Cytotoxicity, CellTiter 96 cell proliferation assay, PBM cells; type: cell-based, human; details: human, peripheral blood mononuclear (PBM) cells
[10] = molecular target: preassembled HBV capsids (Cp149 protein) (Hepatitis B virus genotype D subtype ayw, UniProt P03146); details: 20 μM CAM
Chain of preassembled HBV capsids (Cp149 protein) (P03146 1-149): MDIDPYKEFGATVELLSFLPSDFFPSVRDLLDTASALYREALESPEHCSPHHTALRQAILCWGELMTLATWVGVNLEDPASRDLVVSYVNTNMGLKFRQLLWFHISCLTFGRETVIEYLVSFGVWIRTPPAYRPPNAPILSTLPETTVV

Cp149 dimers [11] = molecular target: T1, Cp149 dimers (Hepatitis B virus genotype D subtype ayw, UniProt P03146); assay: Static SAXS of Cp149 capsid assembly in the presence of CAM; type: biochemical, Hepatitis B virus (HBV); details: ρ = 3, undiluted sample, 30 μM dimers; 1.54 cm^−1 without CAM
T1 sequence (P03146 1-149): as above

Cp149 dimers [12] = molecular target: T1, Cp149 dimers; assay: Mass photometry of Cp149 capsid assembly in the presence of CAM; type: biochemical, Hepatitis B virus (HBV); details: ρ = 3, assembled at 30 μM subunits, diluted to 0.18 μM; 57% without CAM
Cp149 dimers [13] = molecular target: T1, Cp149 dimers; assay: Cryo-electron microscopy classification of Cp149 capsids assembled with CAM; type: biochemical, Hepatitis B virus (HBV); details: ρ = 3 (90 μM), 30 μM Cp149
Procedure, shortened: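 Cp149 was expressed in E. coli BL21 and purified as capsids. These were dissociated with 3 M urea and taken to subunits by SEC. Assembly was triggered manually by mixing 30 μM (1 mg/ml) dimers in 1 mM DTT, 20 mM Tris-HCl pH 7.5 with 200 mM ammonium acetate, with or without 90 μM CAM (ρ = 3). Samples were concentrated 11-fold, imaged by cryo-EM, and particles 2D-classified.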

Cp149 dimers [14] = molecular target: T1, Cp149 dimers; details: for Rgw (mean radius of gyration, plateau) / 〈N〉w∞ (mean aggregation number at equilibrium) / Associated timescale of Rgw / Associated timescale of 〈N〉w: ρ = 3, 30 μM subunits, 200 mM ammonium acetate; for Rgw (mean radius of gyration, plateau): 37°C, ρ = 0: 176 ± 6 Å; for 〈N〉w∞ (mean aggregation number at equilibrium): ρ = 0: 156 ± 6; for Associated timescale of Rgw: ρ = 0: 237 ± 62 ms; for Associated timescale of 〈N〉w: ρ = 0: 699 ± 138 ms
[15] = read-out: Anti-HBV activity EC50, HBV DNA production, HepAD38 cells
[16] = read-out: Anti-HBV activity EC90, HBV DNA production, HepAD38 cells
[17] = Hepatitis B virus, HePAD38, read-out: Anti-HBV activity EC50
[18] = Hepatitis B virus, HePAD38, read-out: Anti-HBV activity EC90

Structure (SMILES) | CC50 [1] | CC50 [2] | CC50 [3] | CC50 [4] | EC50 [5, 15] | EC90 [5, 16] | also measured
Cc1c(C(=O)C(=O)NCc2cn(CCCCCCCCCCCCn3cc(CNC(=O)C(=O)c4c(C)c(C(=O)Nc5ccc(F)c(F)c5)n(C)c4C)nn3)nn2)c(C)n(C)c1C(=O)Nc1ccc(F)c(F)c1 [Compound 6d, 4,4’-(2,2’-(((Dodecane-1,12-diylbis(1H-1,2,3-triazole-1,4-diyl))bis (methylene))bis(azanediyl))bis(2-oxoacetyl))bis(N-(3,4-difluorophenyl)-1,3,5-trimethyl-1H-pyrrole-2-carboxamide)] | > 100 µM | 42.8 ± 0.6 µM | > 100 µM | 63.4 ± 40.6 µM | 0.0001 µM | 0.008 ± 0.001 µM | times more potent than reference compound GLP-26 ([5]; HepAD38 EC50 vs GLP-26): 80 times
Cc1c(C(=O)C(=O)NCc2cn(CCCCCCCCCCn3cc(CNC(=O)C(=O)c4c(C)c(C(=O)Nc5ccc(F)c(F)c5)n(C)c4C)nn3)nn2)c(C)n(C)c1C(=O)Nc1ccc(F)c(F)c1 [Compound 6c, 4,4’-(2,2’-(((Decane-1,10-diylbis(1H-1,2,3-triazole-1,4-diyl))bis(methylene))bis(azanediyl))bis (2-oxoacetyl))bis(N-(3,4-difluorophenyl)-1,3,5-trimethyl-1H-pyrrole-2-carboxamide)] | > 100 µM | > 100 µM | > 100 µM | > 100 µM | 0.004 ± 0.001 µM | 0.14 ± 0.11 µM | 
Cc1c(C(=O)C(=O)NCc2c[nH]nn2)c(C)n(C)c1C(=O)Nc1ccc(F)c(F)c1 [Compound 7, 4-(2-(((1H-1,2,3-triazol-4-yl)methyl)amino)-2-oxoacetyl)-N-(3,4-difluorophenyl)-1,3,5-trimethyl-1H-pyrrole-2-carboxamide] |  |  |  |  |  |  | CC50 [6]: > 100 µM; CC50 [7]: 67.8 ± 19.6 µM; CC50 [8]: > 100 µM; CC50 [9]: 74 ± 14 µM; EC50 [5, 17]: 0.047 ± 0.042 µM; EC90 [5, 18]: 0.58 ± 0.03 µM; SI: Selectivity index ([5]; toxicity in HepG2 / activity in HepAD38): >2128
Cc1c(C(=O)C(=O)NCc2cn(CCCCCCn3cc(CNC(=O)C(=O)c4c(C)c(C(=O)Nc5ccc(F)c(F)c5)n(C)c4C)nn3)nn2)c(C)n(C)c1C(=O)Nc1ccc(F)c(F)c1 [Compound 6a, 4,4’-(2,2’-(((Hexane-1,6-diylbis(1H-1,2,3-triazole-1,4-diyl))bis(methylene))bis(azanediyl))bis(2-oxoacetyl))bis(N-(3,4-difluorophenyl)-1,3,5-trimethyl-1H-pyrrole-2-carboxamide)] | > 100 µM | > 100 µM | > 100 µM | > 100 µM | 0.285 ± 0.021 µM | > 10 µM | 
CCCCCCCCCCCCn1cc(CNC(=O)C(=O)c2c(C)c(C(=O)Nc3ccc(F)c(F)c3)n(C)c2C)nn1 [Compound 10, N-(3,4-difluorophenyl)-4-(2-(((1-dodecyl-1H-1,2,3-triazol-4-yl)methyl)amino)-2-oxoacetyl)-1,3,5-trimethyl-1H-pyrrole-2-carboxamide] |  |  |  |  |  |  | CC50 [6]: 30.5 ± 25.6 µM; CC50 [7]: 9.9 ± 4.6 µM; CC50 [8]: 10.4 ± 9 µM; CC50 [9]: 1.6 ± 0.6 µM; EC50 [5, 17]: 0.307 ± 0.153 µM; EC90 [5, 18]: 0.97 ± 0.13 µM
C#CCNC(=O)C(=O)c1c(C)c(C(=O)Nc2ccc(F)c(F)c2)n(C)c1C [GLP-26] | > 100 µM | > 100 µM | 30.5 ± 6.7 µM | > 100 µM | 0.008 ± 0.001 µM | 0.07 ± 0.02 µM | Radius (DLS, table) ([10]; 7.5 μM Cp149, 30 min, 1% DMSO control 24.6 ± 3.4): 53.0 ± 13.6 nM; PD (polydispersity) ([10]; 7.5 μM Cp149, 30 min, 1% DMSO control 32.3 ± 18.6): 26.8 ± 9.8%; average particle radius (DLS, text) ([10]; 1% DMSO control 24.6 nm): 53.0 nm; SAXS intensity at zero angle I(0) (Cp149 dimers [11]): 1.86 cm⁻¹; capsid-sized events (Cp149 dimers [12]): 27%; larger objects with an ellipsoidal appearance (2D classification) (Cp149 dimers [13]): 17.5%; objects that appeared to be T = 3 capsids (2D classification) (Cp149 dimers [13]): 1.8%; objects very similar to T = 4 capsids (2D classification) (Cp149 dimers [13]): 81.3%; Subunit binding energies −Δg (Cp149 dimers [14]): 10.4 kT; Rgw (mean radius of gyration, plateau) (Cp149 dimers [14]): 180 Å and 180 ± 1Å; 〈N〉w∞ (mean aggregation number at equilibrium) (Cp149 dimers [14]): 190 and 190 ± 11; Associated timescale of Rgw (Cp149 dimers [14]): 116 ± 63 ms; Associated timescale of 〈N〉w (Cp149 dimers [14]): 487 ± 178 ms
Cc1c(C(=O)C(=O)NCc2cn(CCCCCCCCn3cc(CNC(=O)C(=O)c4c(C)c(C(=O)Nc5ccc(F)c(F)c5)n(C)c4C)nn3)nn2)c(C)n(C)c1C(=O)Nc1ccc(F)c(F)c1 [Compound 6b, 4,4’-(2,2’-(((Octane-1,8-diylbis(1H-1,2,3-triazole-1,4-diyl))bis(methylene))bis(azanediyl))bis(2-oxoacetyl))bis(N-(3,4-difluorophenyl)-1,3,5-trimethyl-1H-pyrrole-2-carboxamide)] | > 100 µM | > 100 µM | > 100 µM | > 100 µM | 0.438 ± 0.211 µM | 5.52 µM | 
Cc1c(C(=O)C(=O)NCc2cn(CCCCCCCCCCCCCCCCCCn3cc(CNC(=O)C(=O)c4c(C)c(C(=O)Nc5ccc(F)c(F)c5)n(C)c4C)nn3)nn2)c(C)n(C)c1C(=O)Nc1ccc(F)c(F)c1 [Compound 6g, 4,4’-(2,2’-(((Octadecane-1,18-diylbis(1H-1,2,3-triazole-1,4-diyl))bis(methylene))bis(azanediyl))bis(2-oxoacetyl))bis(N-(3,4-difluorophenyl)-1,3,5-trimethyl-1H-pyrrole-2-carboxamide)] | > 100 µM | > 100 µM | > 100 µM | > 100 µM | 0.025 ± 0.024 µM | 0.38 ± 0.01 µM | times less potent than GLP-26 [5]: 2–3 times
Cc1c(C(=O)C(=O)NCc2cn(CCCCCCCCCCCCCCCCn3cc(CNC(=O)C(=O)c4c(C)c(C(=O)Nc5ccc(F)c(F)c5)n(C)c4C)nn3)nn2)c(C)n(C)c1C(=O)Nc1ccc(F)c(F)c1 [Compound 6f, 4,4’-(2,2’-(((Hexadecane-1,16-diylbis(1H-1,2,3-triazole-1,4-diyl))bis(methylene))bis(azanediyl))bis(2-oxoacetyl))bis(N-(3,4-difluorophenyl)-1,3,5-trimethyl-1H-pyrrole-2-carboxamide)] | > 100 µM | > 100 µM | > 100 µM | > 100 µM | 0.018 ± 0.011 µM | 0.13 ± 0.06 µM | times less potent than GLP-26 [5]: 2–3 times
Cc1cc(NC(=O)c2cccc(S(=O)(=O)N[C@H]3CCOC3)c2)ccc1F [JNJ-632] |  |  |  |  |  |  | Subunit binding energies −Δg (Cp149 dimers [14]): 15.8 kT; Rgw (mean radius of gyration, plateau) (Cp149 dimers [14]): 176 ± 0.5 Å; 〈N〉w∞ (mean aggregation number at equilibrium) (Cp149 dimers [14]): 150 ± 4; Associated timescale of Rgw (Cp149 dimers [14]): 100 ± 24 ms; Associated timescale of 〈N〉w (Cp149 dimers [14]): 273 ± 46 ms

From article PMC13077713 (Journal of medicinal chemistry, 2025)
